In ChEMBL document CHEMBL4422632, “Design of Novel Inhibitors of Human Thymidine Phosphorylase: Synthesis, Enzyme Inhibition, in Vitro Toxicity, and Impact on Human Glioblastoma Cancer” (J Med Chem, 2019):
Calls of active or inactive are those of the source. The rule behind the calls is not given here.

Legend:
[1] = Cytotoxicity against human HepG2 cells assessed as cell viability at 25 uM after 72 hrs by MTT assay relative to control; format: cell-based; conditions: read-out: Activity
Summary of the method: (§1)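 Cells grown in DMEM with 10% FBS at 37 °C, 5% CO₂; seeded 2 x 10³ cells/well, adhered 24 h, then exposed 72 h. MTT: 1 mg/mL for 3 h, formazan in DMSO, absorbance 595 nm. NRU: neutral red 25 µg/mL in serum-free medium for 3 h, desorbed in ethanol:acetic acid:water. Viability as % of untreated control; mean ± SEM of three to five independent experiments in triplicate.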

[2] = Cytotoxicity against human HepG2 cells assessed as cell viability at 25 uM after 72 hrs by neutral red uptake-based assay relative to control; conditions: read-out: Activity; summary of the method: as §1
[3] = Cytotoxicity against human HepG2 cells assessed as cell viability at 50 uM after 72 hrs by MTT assay relative to control; format: cell-based; conditions: read-out: Activity; summary of the method: as §1
[4] = Cytotoxicity against human HepG2 cells assessed as cell viability at 500 uM after 72 hrs by MTT assay relative to control; format: cell-based; conditions: read-out: Activity; summary of the method: as §1
[5] = Cytotoxicity against human HepG2 cells assessed as cell viability at 50 uM after 72 hrs by neutral red uptake-based assay relative to control; conditions: read-out: Activity; summary of the method: as §1
[6] = Cytotoxicity against African green monkey Vero cells assessed as cell viability at 100 uM after 72 hrs by MTT assay relative to control; format: cell-based; conditions: chlorocebus sabaeus, read-out: Activity; summary of the method: as §1
[7] = Cytotoxicity against African green monkey Vero cells assessed as cell viability at 1000 uM after 72 hrs by MTT assay relative to control; format: cell-based; conditions: chlorocebus sabaeus, read-out: Activity; summary of the method: as §1
[8] = Cytotoxicity against African green monkey Vero cells assessed as cell viability at 50 uM after 72 hrs by neutral red uptake-based assay relative to control; conditions: chlorocebus sabaeus, read-out: Activity; summary of the method: as §1
[9] = Cytotoxicity against human HaCaT cells assessed as cell viability at 500 uM after 72 hrs by MTT assay relative to control; format: cell-based; conditions: read-out: Activity; summary of the method: as §1
[10] = Cytotoxicity against human HaCaT cells assessed as cell viability at 25 uM after 72 hrs by neutral red uptake-based assay relative to control; conditions: read-out: Activity; summary of the method: as §1
[11] = Cytotoxicity against human HaCaT cells assessed as cell viability at 100 uM after 72 hrs by neutral red uptake-based assay relative to control; conditions: read-out: Activity; summary of the method: as §1
[12] = Cytotoxicity against human HaCaT cells assessed as cell viability at 500 uM after 72 hrs by neutral red uptake-based assay relative to control; conditions: read-out: Activity; summary of the method: as §1
[13] = Cytotoxicity against human HaCaT cells assessed as cell viability at 1000 uM after 72 hrs by neutral red uptake-based assay relative to control; conditions: read-out: Activity; summary of the method: as §1
[14] = Cytotoxicity against mouse RAW264.7 cells assessed as cell viability at 100 uM after 72 hrs by neutral red uptake-based assay relative to control; conditions: read-out: Activity
Summary of the method: (§2)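 Cells kept in DMEM with 10% heat-inactivated FBS, 1% penicillin-streptomycin and 0.1% fungizone at 37 °C, 5% CO₂. U-87 MG seeded at 2 x 10^3 cells/well, RAW 264.7 at 5 x 10^2, adhered 24 h, then exposed 72 h. MTT: 1 mg/mL for 3 h, formazan in DMSO, A595. NRU: 25 μg/mL dye, 3 h, ethanol:acetic acid:water desorb. Untreated wells = 100%; three to five independent experiments in triplicate.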

[15] = Cytotoxicity against mouse RAW264.7 cells assessed as cell viability at 250 uM after 72 hrs by neutral red uptake-based assay relative to control; conditions: read-out: Activity; summary of the method: as §2
[16] = Cytotoxicity against mouse RAW264.7 cells assessed as cell viability at 500 uM after 72 hrs by neutral red uptake-based assay relative to control; conditions: read-out: Activity; summary of the method: as §2
[17] = Cytotoxicity against human U87MG cells assessed as cell viability at 50 uM after 72 hrs by MTT assay relative to control; format: cell-based, U-87MG ATCC; conditions: read-out: Activity; summary of the method: as §2
[18] = Cytotoxicity against human U87MG cells assessed as cell viability at 50 uM after 72 hrs by neutral red uptake-based assay relative to control; parameters: species or system U-87MG ATCC; conditions: read-out: Activity; summary of the method: as §2
[19] = Cytotoxicity against human U87MG cells assessed as cell viability at 100 uM after 72 hrs by neutral red uptake-based assay relative to control; parameters: species or system U-87MG ATCC; conditions: read-out: Activity; summary of the method: as §1
HepG2 = assay: Genotoxicity in human HepG2 cells assessed as induction of DNA-strand breaks at 1000 uM after 24 hrs by alkaline comet assay; format: toxicity, cell-based; conditions: hepg2, 24 h
Summary of the method: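 HepG2 seeded at 5 x 10^4 cells/well for 24 h, then exposed 24 h at 250, 500 and 1,000 μM. Alkaline comet assay: lysis 24 h, unwinding in 300 mM NaOH/1 mM EDTA (pH > 13) at 4 °C for 20 min, electrophoresis 20 min at 25 V, silver staining. MMS 100 µM as positive control. 100 cells scored 0–4 for a damage index of 0–400. Mean ± SEM of three experiments.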

Cytochrome P450 2C19 = Cytochrome P450 2C19 (Homo sapiens, UniProt P33261); assay: Inhibition of CYP2C19 in human liver microsomes by HPLC-MS/MS analysis; format: ADME
Chain of Cytochrome P450 2C19 (P33261 whole entry): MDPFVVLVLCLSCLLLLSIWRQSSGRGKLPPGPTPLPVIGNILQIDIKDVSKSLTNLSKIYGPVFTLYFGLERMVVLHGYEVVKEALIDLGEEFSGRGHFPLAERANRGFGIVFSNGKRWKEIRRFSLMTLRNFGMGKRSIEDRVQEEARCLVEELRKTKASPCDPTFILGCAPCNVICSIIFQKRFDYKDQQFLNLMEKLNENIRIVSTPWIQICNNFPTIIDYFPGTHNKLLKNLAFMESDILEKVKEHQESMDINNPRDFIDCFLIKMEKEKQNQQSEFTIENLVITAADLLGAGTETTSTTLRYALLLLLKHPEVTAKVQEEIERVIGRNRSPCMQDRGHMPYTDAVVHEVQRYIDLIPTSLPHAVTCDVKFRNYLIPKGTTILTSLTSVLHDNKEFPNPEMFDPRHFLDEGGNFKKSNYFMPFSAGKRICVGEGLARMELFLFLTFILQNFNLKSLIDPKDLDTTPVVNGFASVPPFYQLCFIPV

Cytochrome P450 2D6 = Cytochrome P450 2D6 (Homo sapiens, UniProt P10635); assay: Inhibition of CYP2D6 in human liver microsomes by HPLC-MS/MS analysis; format: ADME
Chain of Cytochrome P450 2D6 (P10635 whole entry): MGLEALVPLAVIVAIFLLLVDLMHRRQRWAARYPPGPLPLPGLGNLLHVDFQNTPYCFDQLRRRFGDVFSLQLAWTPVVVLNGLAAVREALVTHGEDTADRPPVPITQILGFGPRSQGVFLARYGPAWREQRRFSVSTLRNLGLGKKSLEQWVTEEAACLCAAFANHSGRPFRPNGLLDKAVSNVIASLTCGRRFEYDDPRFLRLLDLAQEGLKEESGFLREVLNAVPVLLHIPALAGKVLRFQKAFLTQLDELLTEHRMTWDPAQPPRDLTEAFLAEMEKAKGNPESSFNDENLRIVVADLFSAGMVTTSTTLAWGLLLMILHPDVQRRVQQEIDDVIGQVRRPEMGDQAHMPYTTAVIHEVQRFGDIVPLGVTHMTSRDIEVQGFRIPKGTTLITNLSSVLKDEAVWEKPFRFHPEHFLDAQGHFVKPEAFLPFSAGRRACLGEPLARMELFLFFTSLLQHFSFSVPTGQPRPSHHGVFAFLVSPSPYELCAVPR

[20] = Elimination half life in CF1 mouse at 50 mg/kg, ip by non-compartmental analysis; format: ADME, organism-based; conditions: in vivo
[21] = AUC (0 to infinity) in CF1 mouse at 50 mg/kg, ip by non-compartmental analysis; format: ADME, organism-based; parameters: dose 50 mg/kg, time infinity, route intraperitoneal; conditions: in vivo
Summary of the method: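 Male CF1 mice received a single ip injection of 50 mg/kg in 0.9% saline; 3 animals per time point, killed 0.03, 0.08, 0.25, 0.5, 1 and 2 h after dosing; blood collected in heparin tubes.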

[22] = AUMCt in CF1 mouse at 50 mg/kg, ip by non-compartmental analysis; format: ADME, organism-based; conditions: in vivo
Summary of the method: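 Male CF1 mice, single ip 50 mg/kg in 0.9% saline, 3 animals per time point sampled 0.03–2 h; heparinized blood. AUMC0→t computed by trapezoidal rule to last point (2 h); non-compartmental analysis.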

U-87 MG [23] = assay: Antitumor activity against human U87MG cells xenografted in BALB/c nude mouse assessed as tumor growth inhibition 50 mg/kg/day, ip administered for 14 days co-treated with temozolamide; format: functional, organism-based; conditions: U-87MG ATCC
Summary of the method: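 5 x 10⁵ U-87 MG cells implanted subcutaneously in right flank of male BALB/c nude mice; at about 50 mm³, randomized to saline or ip 50 mg/kg/day, with temozolomide 50 mg/kg/day in the combination arm, for 14 days. Relative tumor volume = volume on day / day 0; TGI on day 14 = [1 − RTV treated/RTV control] x 100. Two-way ANOVA with Bonferroni.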

U-87 MG [24] = assay: Anti-angiogenic activity in tumor of human U87MG cells xenografted in nude BALB/c mouse assessed as reduction in number of blood vessels at 50 mg/kg, ip administered for 14 days by hematoxylin and eosin-staining based light microscopy; format: functional, organism-based; conditions: U-87MG ATCC
Summary of the method: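 U-87 MG flank xenografts (5 x 10⁵ cells) in male nude mice; ip treatment daily from about 50 mm³ for 14 days, with temozolomide at 50 mg/kg/day in the co-treatment arm. Vessel density counted on HE-stained 3 µm sections by hot-spot method, mean of four fields per tumor at x200, avoiding gross haemorrhage. One-way ANOVA/Dunnett.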

[25] = Toxicity in nude BALB/c mouse xenografted with human U87MG cells assessed as reduction in body weight at 50 mg/kg, […] co-treated with temozolamide; format: organism-based; conditions: in vivo, ip, 120 h

IC50 (Cytochrome P450 2C19): > 100 µM | IC50 (Cytochrome P450 2D6): > 100 µM | beta t1/2 [20]: 30 min | AUC [21]: 17400 ng·h/mL | AUMCt [22]: 6.3 µg·h²/mL
SMILES: O=c1[nH]c(CNC(CO)CO)c(I)c(=O)[nH]1
viability at 72 h, 25 µM [1]: 103% | viability at 72 h, 25 µM [2]: 102% | viability at 72 h, 50 µM [3]: 100% | viability at 72 h, 500 µM [4]: 94% | viability at 72 h, 50 µM [5]: 103% | viability at 72 h, 100 µM [6]: 96% | viability at 72 h, 1000 µM [7]: 75% | viability at 72 h, 50 µM [8]: 112% | viability at 72 h, 500 µM [9]: 93% | viability at 72 h, 25 µM [10]: 100% | viability at 72 h, 100 µM [11]: 104% | viability at 72 h, 500 µM [12]: 95% | viability at 72 h, 1000 µM [13]: 75% | viability at 72 h, 100 µM [14]: 97% | viability at 72 h, 250 µM [15]: 85% | viability at 72 h, 500 µM [16]: 82% | viability at 72 h, 50 µM [17]: 97% | viability at 72 h, 50 µM [18]: 101% | viability at 72 h, 100 µM [19]: 104% | Activity (HepG2): Non-Toxic | TGI (U-87 MG [23]): Active | Activity (U-87 MG [24]): Active | Activity [25]: Non-Toxic
